# CaV13 FRET inh = Primary screen for inhibitors of IQ motif and Ca2+-dependent inactivation inhibitor domain binding in CACNA1D, Förster resonance energy transfer in living cells, …; HEK cells, CFP/YFP FRET ICDI-IQ, plate reader, 10 min; percent FRET-ratio fall versus neutral wells; inhibition, % at 12.3 µM; 340,000 compounds, 0.098% hits; AID 743397;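 active = mean replicate inhibition of at least 30% and at least 1% of replicates passing that level; inconclusive = only one of the two criteria is met; inactive = neither criterion is met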;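 note: 0% = median of the neutral control wells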
# FN deposition inh = inhibitors of fibronectin matrix deposition, primary screen, AH1F cells, Alexa488-fibronectin fluorescence, plate reader; AH1F fibroblasts, overnight; inhibition, % at 12.6 µM; 350,000 compounds, 0.086% hits; AID 743247, 2014;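 active = mean inhibition across replicates of 30% or more, regardless of how many single replicates reach that level; inconclusive = mean under 30% yet at least half of replicates reach 30%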;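 note: positive control wells lacked labelled fibronectin entirely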
#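 material = AH1F fibroblast monolayer depositing Alexa488-labelled fibronectin into matrix | amount = 10000 AH1F cells/well | buffer or medium = DMEM plus 2% serum, read in PBS | incubation = 1 h cell adhesion before compound, then overnight fibronectin incubation | detection = fluorescence at 485 nm excitation, 525 nm emission | evaluation = percent inhibition as loss of matrix-bound fibronectin fluorescence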
# Casp6 inh = human caspase-6 inhibitors, primary screen, biochemical, VEID-R110 fluorescence, single point, set 2; purified caspase-6, Z-VEID-R110 cleavage fluorescence; inhibition, % at 12.5 µM; 350,000 compounds, 0.53% hits;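 active = mean inhibition across replicates at least about 35%, with every replicate also reaching that limit, limit read from the data; inconclusive = only one of the two criteria met; inactive = neither criterion met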;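 note: 0% = median of neutral control wells and 100% = no fluorescence left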
# Target sequence (P55212 24-179 limits assumed): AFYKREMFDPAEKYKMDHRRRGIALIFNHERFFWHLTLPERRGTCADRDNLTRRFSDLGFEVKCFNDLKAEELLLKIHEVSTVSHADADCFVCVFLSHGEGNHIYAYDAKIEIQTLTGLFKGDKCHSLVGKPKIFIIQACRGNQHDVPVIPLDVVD
# Target sequence (P55212 194-293 limits assumed): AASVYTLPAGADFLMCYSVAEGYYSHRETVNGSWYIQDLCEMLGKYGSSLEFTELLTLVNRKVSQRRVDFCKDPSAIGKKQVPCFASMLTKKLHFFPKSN
# XiGFP reactiv = activators of inactive X chromosome reactivation, primary screen, imaging, XiGFP fibroblasts, GFP high-content imaging, set 2 | XiGFP mouse fibroblasts, % GFP-positive cells imaging, 3 d; cells co-treated with 5-aza-dC sensitizer; scaled so ellipticine positive control = 100% | 360,000 compounds, 0.055% hits | AID 743238, 2013 | activation, % at 7.58 µM;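 active = mean normalized replicate activation at least 10% and every replicate at or above 10%; inconclusive = only one of the two criteria met; inactive = mean below 10% and not all replicates reach 10%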;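 note: 0% = median of on-plate neutral control wells and 100% = ellipticine 6 µM median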
#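 Schedule: 3 d treatment, 15 min room-temperature fixation; system: 68-5-11 XiGFP fibroblast line; buffer or medium: DMEM plus 5-aza-dC sensitizer; control set: ellipticine 6 µM positive control; compound: one concentration, pinned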
# DENV2 CPE rescue = inhibitors of DENV2 cytopathic effect, primary screen, cell-based, plate reader, single concentration | CPE inhibition, % at 9.99 µM | DENV2-infected cells, cytopathic effect rescue | 350,000 compounds, 1.7% hits | AID 651640, 2012; in the data active = CPE inhibition above about 20%, passing the limit was not always enough; inconclusive = no clear call, values can overlap the other calls; tested in BHK-21 cells;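 note: 0% = median of neutral control wells and 100% = median of positive control wells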
# Numbers without * were called inactive; ? = inconclusive; · = not tested or not shown; + = active, no number; ! = not confirmed by another sample. Sampled rows, rich in hits. Any-hit rate of the full collection: about 2%.
SMILES,CaV13 FRET inh,FN deposition inh,Casp6 inh,XiGFP reactiv,DENV2 CPE rescue
COc1ccc(NC(=O)Nc2ccc3c(c2)C(=O)N([C@@H](C)CO)C[C@H](C)[C@H](CN(C)S(=O)(=O)c2ccccc2)O3)cc1,·,·,2,0,-2
CC(C)(C)[C@@H]1C=C(C(=O)N2CCN(Cc3ccc4c(c3)OCO4)CC2)O[C@H](OCc2ccc(CO)cc2)C1,-9,1,0,0,34*!
C[C@H]1CN([C@@H](C)CO)C(=O)c2cc(NC(=O)CCC(F)(F)F)ccc2O[C@H]1CN(C)S(=O)(=O)c1ccc(Cl)cc1,·,·,4,-1,73*
COc1ccc2c3c([nH]c2c1)[C@H](CO)N(C(=O)C1CCOCC1)CC31CN(Cc2nccs2)C1,·,·,-5,0,14
Cc1oc(/N=C/c2ccccc2O)c(C#N)c1C,-8,·,·,·,·
O=C(OCC(=O)c1c[nH]c2ccccc12)c1cccc([N+](=O)[O-])c1,-5,-5,1,0,80*
CC(=O)c1c(C)[nH]c(C(=O)NNC(=O)COc2cc(C)cc(C)c2)c1C,-6,4,0,0,33*
COc1ccc(NC(=O)C2C(c3ccc4c(c3)OCO4)=Nc3ccccc3N2C(C)=O)cc1 (stereo not drawn),-11,8,3,0,27*
CNC[C@H](Cc1ccccc1)NC[C@@H](Cc1cccc2ccccc12)NCCc1ccc(C)cc1,-5,5,-6,0,3
CCC(=O)N1[C@H](CO)[C@H](c2ccc(C3=CCCC3)cc2)C12CN(C(=O)COC)C2,·,-10,-1,0,-3
O=C(COC(=O)c1ccc([N+](=O)[O-])o1)NC1CCCCC1,-2,3,36*,1,4
CC(C)(C)c1ccc(C(=O)c2c[nH]c(C(=O)O)c2)cc1,-4,-1,10,0,·
Cc1ccc(S(=O)(=O)N(C)C)cc1NC(=O)[C@H](Cc1ccccc1)N1C(=O)c2ccccc2C1=O,-5,8,0,0,42*
C[C@@H]1CN([C@H](C)CO)S(=O)(=O)c2ccc(C#Cc3ccncc3)cc2O[C@@H]1CN(C)C(=O)C1CC1,·,·,-3,0,30*
O=C(N[C@H]1CC[C@@H](CCNC(=O)C2CCCC2)O[C@@H]1CO)c1ccccn1,·,10,-1,0,3
CCCNC(=O)N1CC2(CCN(S(=O)(=O)c3cccc(OC)c3)CC2)c2c(n(C)c3cc(OC)ccc23)[C@@H]1CO,·,·,3,0,-11
C[C@H]1CN([C@@H](C)CO)C(=O)c2cc(NC(=O)Nc3ccc(C(F)(F)F)cc3)ccc2O[C@@H]1CN(C)Cc1ccc2c(c1)OCO2,·,·,-1,0,-1
C[C@H](CO)N1C[C@H](C)[C@H](CN(C)C(=O)Nc2ccccc2F)Oc2cc(-c3ccc(F)cc3)ccc2S1(=O)=O,·,·,-3,1,26*
CC(C)OC1=CC(=O)OC(c2cccc(Cl)c2)C1 (stereo not drawn),-11,3,0,0,31*
C[C@H]1CN([C@@H](C)CO)C(=O)c2cc(-c3cccnc3)cnc2O[C@H]1CN(C)C(=O)C1CCC1,·,·,0,0,24*
COc1ccc2c(c1)CCC(=O)[C@H](O)C[C@H](c1ccccc1)OC2=O,-5,7,13,0,?
O=C(COC(=O)c1nc(Cl)ccc1Cl)Nc1ccc(Cl)cc1,-5,6,-4,0,3
COc1ccc(CN2C[C@H](O)COC[C@H]3O[C@H](CC(=O)NCc4ccncn4)CC[C@@H]32)cc1,·,2,-2,0,21*
CN1[C@H](CO)[C@H]2c3ccccc3N(C(=O)Nc3cc(F)ccc3F)C[C@H]21,·,3,-3,0,9
CC(C)C(=O)Nc1sc2c(c1C(N)=O)CCN(Cc1ccccc1)C2,+,-1,-1,0,-2
SMILES,CaV13 FRET inh,FN deposition inh,Casp6 inh,XiGFP reactiv,DENV2 CPE rescue
Cc1cccc(NC(=O)/C=C/c2ccc([N+](=O)[O-])s2)c1,-2,-8,-5,81*,9
CCCCCCCC1c2c(c(C)c(C)oc2=O)Oc2c(C)c(C)oc(=O)c21,-9,0,5,0,89*
C[C@@H]1CN(C)C(=O)c2cc(N(C)C)ccc2O[C@@H]1CN(C)S(C)(=O)=O,·,·,·,0,·
C[C@H]1CN([C@@H](C)CO)C(=O)c2cc(C#CC3CC3)cnc2O[C@H]1CN(C)C(=O)CC1CC1,·,-2,-4,0,15
C[C@@]12C(=O)N(CCc3c[nH]c4ccccc34)CC(=O)N1[C@H]1c3ccccc3OC[C@@H]1[C@@H]2c1ccccc1,-5,0,0,0,54*
O=c1cc(-c2ccc(O)cc2)oc2cc(O)cc(O)c12,-6,9,2,0,-3
C[C@@H]1CCCCO[C@H](CN(C)C(=O)Nc2ccc(C(F)(F)F)cc2)[C@@H](C)CN([C@@H](C)CO)C(=O)c2cc(NC(=O)c3ccncc3)ccc2O1,·,-2,1,0,2
COCCN(C[C@@H]1[C@@H](c2ccccc2)[C@@H](CO)N1C(C)=O)C(=O)c1ccncc1,·,-13,1,0,-4
CC(Oc1ccc2ccc(=O)oc2c1)C(=O)NC(Cc1c[nH]c2ccc(O)cc12)C(=O)O (stereo not drawn),·,·,10,·,102*
CC(C)C#Cc1cnc2c(c1)C(=O)N([C@@H](C)CO)C[C@@H](C)[C@H](CN(C)Cc1ccccn1)O2,·,1,2,0,-3
CC(=O)Nc1ccc2c(c1)C(=O)N(C)[C@H]1CC[C@@H](CC(=O)NCC3CCCCC3)O[C@H]1CO2,·,-2,·,0,-2
CC1(C(=O)Nc2cccc(OC(F)(F)F)c2)Cc2c(-c3ccc4c(c3)OCO4)ccnc2O1 (stereo not drawn),-5,34*,-3,0,8
Cc1cc(=O)n2ccccc2c1C#N,-10,4,·,·,·
CC=Cc1ccc2n(c1=O)C[C@@H]1[C@@H](CO)[C@H](C(=O)NC3Cc4ccccc4C3)N(CC3CC3)[C@H]21 (mixture of isomers),·,·,-1,0,75*
C[C@@H]1CCCCO[C@@H](CN(C)C(=O)Nc2ccc3c(c2)OCO3)[C@H](C)CN([C@@H](C)CO)C(=O)c2cc(NC(=O)NC3CCCCC3)ccc2O1,·,·,·,0,-9
COc1ccccc1-c1ccccc1[C@@H]1[C@@H](C#N)N(C(=O)C2CCC2)[C@@H]1CO,·,-2,1,0,44*
C=CCNC(=O)[C@H]1[C@@H]2C(=O)O[C@@H](c3ccccc3)[C@@H](c3ccccc3)N2[C@@H](c2ccc(O)cc2)[C@]12C(=O)N(C(=O)OCCOC)c1ccc(C#CC3(O)CCCCCC3)cc12,·,·,-1,·,16
CCC(=O)N1CCC2(CC1)CN(Cc1ccccc1Cl)[C@H](CO)c1c2c2ccc(OC)cc2n1C,·,·,-3,0,4
C[C@@H]1CCCCO[C@@H](CN(C)C(=O)C2CCCCC2)[C@H](C)CN([C@H](C)CO)C(=O)c2cc(NC(=O)Nc3cccc4ccccc34)ccc2O1,·,·,0,0,23*
